# The source made the active and inactive calls. The rule behind the calls is not given here.
# Key:
# Canis familiaris [1] = assay: % Inhibition of acid output in dogs at a dose of 5.0 mg/kg administered intravenously; assay type: functional; details: Canis lupus familiaris, route intravenous
# Procedure, shortened: (§1)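 Dogs with chronic gastric fistula; gastric acid secretion evoked by maximal stimulating histamine dose (64 μg/kg, sc). Test agent given intravenously, or intragastrically via fistula for peroral dosing; percent inhibition of acid output recorded at the stated single dose.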
# Canis familiaris [2] = assay: % Inhibition of acid output in dogs at a dose of 20 mg/kg administered perorally; assay type: functional; details: Canis lupus familiaris, route oral; procedure, shortened: as §1
# Histamine H2 receptor = Histamine H2 receptor (Cavia porcellus, UniProt P47747); assay: Evaluated in vitro for Histamine H2 receptor inhibition using the dimaprit stimulated chronotropic response of the guinea pig atrium; assay type: tissue-based, Cardiac atrium
# Procedure, shortened: (§2)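 Isolated guinea pig atria; chronotropic response to rising concentrations of H2 agonist dimaprit (10⁻⁷–10⁻⁴ M) in presence of test agent; three to four atria per test concentration; -log K_I = log(ED50 dose ratio − 1) − log(drug dose).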
# [3] = pKa of heterocyclic component measured as proton gained; assay type: physicochemical
# Procedure, shortened: (§3)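 Potentiometric titration in water with glass electrodes; heterocycle pKa taken as proton gained, urea-component pKa as proton lost; method upper limit pKa 11.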
# Canis familiaris [4] = assay: Effective dose administarted intravenously required for 50 % inhibition of acid output in dogs; value may range from 0.15-0.18; assay type: functional; details: Canis lupus familiaris, iv
# Canis familiaris [5] = assay: Effective dose administarted perorally required for 50 % inhibition of acid output in dogs; assay type: functional; details: Canis lupus familiaris, po
# [6] = target: Histamine H2 receptor (Cavia porcellus) (UniProt P47747); assay: Evaluated in vitro for Histamine H2 receptor inhibition using the dimaprit stimulated chronotropic response of the guinea pig atrium; inact means inactive at 8 x 10 -8 M; assay type: tissue-based; details: Cardiac atrium, in the assay text read “8 x 10 -5 M” for “8 x 10 -8 M”; procedure, shortened: as §2
# [7] = pKa of urea component measured as proton lost reference pKa for the 3,4 diaminothiadiazole 1-oxide is ~11 in water; assay type: physicochemical; details: buffer; procedure, shortened: as §3
# Canis familiaris [8] = assay: % Inhibition of acid output in dogs at a dose of 3.0 mg/kg administered intravenously; assay type: functional; details: Canis lupus familiaris, route intravenous; procedure, shortened: as §1
# Canis familiaris [9] = assay: % Inhibition of acid output in dogs at a dose of 0.03 mg/kg administered intravenously; assay type: functional; details: Canis lupus familiaris, route intravenous; procedure, shortened: as §1
# Canis familiaris [10] = assay: % Inhibition of acid output in dogs at a dose of 10 mg/kg administered perorally; assay type: functional; details: Canis lupus familiaris, route oral; procedure, shortened: as §1
# Canis familiaris [11] = assay: Effective dose administarted intravenously required for 50 % inhibition of acid output in dogs; value may range from 0.01-0.02; assay type: functional; details: Canis lupus familiaris, iv
# Canis familiaris [12] = assay: Effective dose administarted intravenously required for 50 % inhibition of acid output in dogs; Value may range from 0.01-0.03; assay type: functional; details: Canis lupus familiaris, iv
# Canis familiaris [13] = assay: Effective dose administarted perorally required for 50 % inhibition of acid output in dogs; value may range from 0.7-10.9; assay type: functional; details: Canis lupus familiaris, po
# Canis familiaris [14] = assay: Effective dose administarted intravenously required for 50 % inhibition of acid output in dogs; value may range from 0.01-0.08; assay type: functional; details: Canis lupus familiaris, iv
# Histamine H2 receptor, sequence (P47747 whole entry): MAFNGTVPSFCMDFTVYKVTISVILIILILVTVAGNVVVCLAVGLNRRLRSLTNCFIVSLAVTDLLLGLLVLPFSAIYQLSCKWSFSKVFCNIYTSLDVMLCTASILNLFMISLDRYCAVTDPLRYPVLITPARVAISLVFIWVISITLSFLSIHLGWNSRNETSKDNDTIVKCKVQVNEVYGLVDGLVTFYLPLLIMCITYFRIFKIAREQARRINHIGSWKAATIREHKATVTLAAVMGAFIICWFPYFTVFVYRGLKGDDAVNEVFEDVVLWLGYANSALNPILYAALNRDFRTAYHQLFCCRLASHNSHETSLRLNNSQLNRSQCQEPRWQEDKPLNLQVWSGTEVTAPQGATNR
# Histamine H2 receptor (Cavia porcellus), sequence (P47747 whole entry): as above
Ki (Histamine H2 receptor),pKa [3],Structure (SMILES),inhibition in vivo at 5 mg/kg (Canis familiaris [1]),inhibition in vivo at 0.03 mg/kg (Canis familiaris [9]),inhibition in vivo at 10 mg/kg (Canis familiaris [10]),other results
15800 nM,–,CN/C(=C\[N+](=O)[O-])Nc1cccc(-c2[nH]cnc2C)c1,28%,–,–,inhibition in vivo at 20 mg/kg (Canis familiaris [2]): 54%
–,7.1,CNC(=NCCSCc1csc(N=C(N)N)n1)NC#N [TIOTIDINE],–,–,–,ED50 (Canis familiaris [4]): 0.16 mg/kg; ED50 (Canis familiaris [5]): 0.12 mg/kg
39800 nM,–,CNC(=NC#N)Nc1cccc(-c2nc[nH]c2C)c1,48%,–,–,–
–,–,C/N=C(\NC#N)Nc1ccccc1-c1[nH]cnc1C,4%,–,–,-Log Ki [6]: inactive
794 nM,–,Cc1[nH]cnc1-c1cccc(Nc2n[s+]([O-])nc2N)c1 (configuration not stated),5%,–,–,inhibition in vivo at 20 mg/kg (Canis familiaris [2]): 1%
31600 nM,6.2,CN/C(=C\[N+](=O)[O-])Nc1ccc(-c2csc(N=C(N)N)n2)cc1,–,–,–,pKa [7]: 9.7; inhibition in vivo at 3 mg/kg (Canis familiaris [8]): 55%
–,–,C/N=C(\NC#N)Nc1ccc(-c2[nH]cnc2C)cc1,0%,–,–,-Log Ki [6]: inactive
200 nM,6,CN/C(=C/[N+](=O)[O-])Nc1cccc(-c2csc(N=C(N)N)n2)c1,–,59%,70%,pKa [7]: 9.2
398 nM,–,CNc1n[s+]([O-])nc1Nc1cccc(-c2csc(N=C(N)N)n2)c1 (configuration not stated),–,85%,21%,ED50 (Canis familiaris [11]): 0.017 mg/kg
316 nM,6.2,C/N=C(\NC#N)Nc1cccc(-c2csc(N=C(N)N)n2)c1,–,79%,73%,ED50 (Canis familiaris [12]): 0.02 mg/kg; ED50 (Canis familiaris [13]): 2.81 mg/kg
316 nM,6.2,N=C(N)Nc1nc(-c2cccc(Nc3n[s+]([O-])nc3N)c2)cs1 (configuration not stated),–,58%,31%,pKa [7]: 8.9; ED50 (Canis familiaris [14]): 0.02 mg/kg

Structure (SMILES),Ki (Histamine H2 receptor),pKa [3],inhibition in vivo at 5 mg/kg (Canis familiaris [1]),inhibition in vivo at 0.03 mg/kg (Canis familiaris [9]),inhibition in vivo at 10 mg/kg (Canis familiaris [10]),other results
CN/C(=N\CCSCc1nc[nH]c1C)NC#N [CIMETIDINE],–,6.4,–,–,–,ED50 (Canis familiaris [5]): 2.86 mg/kg
